Structures are written as SMILES. pIC50, pKi: −log10 of the molar value. A value given as a limit tells only on which side of the number the result lay.

For assay [1], the target named is T1, Adenosine receptor A1 (Homo sapiens) (UniProt P30542).
T1 sequence (whole entry): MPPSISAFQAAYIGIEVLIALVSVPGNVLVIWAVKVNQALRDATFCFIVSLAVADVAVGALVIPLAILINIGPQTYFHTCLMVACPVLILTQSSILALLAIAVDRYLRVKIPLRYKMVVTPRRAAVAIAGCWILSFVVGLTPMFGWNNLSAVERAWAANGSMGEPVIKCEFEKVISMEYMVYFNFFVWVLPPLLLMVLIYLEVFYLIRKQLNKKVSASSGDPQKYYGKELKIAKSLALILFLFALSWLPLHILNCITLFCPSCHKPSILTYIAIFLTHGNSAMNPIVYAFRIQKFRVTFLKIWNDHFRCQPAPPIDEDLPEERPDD
The experiment in a line: Inverse agonist activity at human adenosine A1 receptor expressed in CHO cells assessed as inhibition of cAMP accumulation at 10 uM measured after 150 mins in presence of [3H]cAMP by scintillation counting method relative to control. Format: functional, cell-based. Put shortly:
(§1)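 Transfected CHO cells (hA1, hA2B or hA3) were grown adherently in DMEM/F12 with 10% fetal calf serum, penicillin, streptomycin, 2 mM L-glutamine and 0.2 mg/mL G418 at 37 °C in 5% CO2. Test compounds were applied at 10 μM. cAMP is reported as percent of basal level (100%), given as mean ± SEM.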
A general note: cAMP levels reflect the balance of adenylyl cyclase and phosphodiesterase activity.

In assay [2] the target is T2, Adenosine receptor A3 (Homo sapiens) (UniProt P0DMS8).
T2 sequence (whole entry): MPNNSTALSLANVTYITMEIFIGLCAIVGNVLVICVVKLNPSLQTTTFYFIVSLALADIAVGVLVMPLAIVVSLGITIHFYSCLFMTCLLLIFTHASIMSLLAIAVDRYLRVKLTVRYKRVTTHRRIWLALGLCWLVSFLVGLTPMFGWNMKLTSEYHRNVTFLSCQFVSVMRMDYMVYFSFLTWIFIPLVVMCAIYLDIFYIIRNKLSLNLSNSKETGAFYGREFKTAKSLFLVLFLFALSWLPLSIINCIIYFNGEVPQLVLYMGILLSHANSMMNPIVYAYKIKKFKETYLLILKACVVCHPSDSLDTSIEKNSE
Put plainly: Inverse agonist activity at human adenosine A3 receptor expressed in CHO cells assessed as inhibition of cAMP accumulation at 10 uM measured after 150 mins in presence of [3H]cAMP by scintillation counting method relative to control. It is filed as functional, cell-based. Put shortly: as §1

In assay [3] the target is T3, Adenosine receptor A2b (Homo sapiens) (UniProt P29275).
T3 sequence (whole entry): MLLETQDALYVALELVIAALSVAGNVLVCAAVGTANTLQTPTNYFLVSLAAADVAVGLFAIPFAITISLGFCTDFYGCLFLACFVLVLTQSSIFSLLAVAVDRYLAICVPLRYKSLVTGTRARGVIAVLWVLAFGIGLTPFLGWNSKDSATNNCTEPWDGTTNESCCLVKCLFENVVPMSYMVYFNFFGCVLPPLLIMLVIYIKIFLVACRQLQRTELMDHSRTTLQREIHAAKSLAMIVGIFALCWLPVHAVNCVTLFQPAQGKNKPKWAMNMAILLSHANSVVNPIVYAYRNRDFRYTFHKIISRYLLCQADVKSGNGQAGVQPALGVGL
The experiment in a line: Inverse agonist activity at human adenosine A2B receptor expressed in CHO cells assessed as inhibition of cAMP accumulation at 10 uM measured after 150 mins in presence of [3H]cAMP by scintillation counting method relative to control. Format: functional, cell-based. Put shortly: as §1

The species named for assay [4] is Mus musculus. Put plainly: Analgesic activity in CD-1 mouse assessed as reduction in acetic acid-induced abdominal constrictions preincubated for 15 mins followed by acetic acid challenge measured for 30 mins by writhing test. It is filed as functional. Conditions: for inhibition: Abdomen. An outline of the steps:
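Mice received acetic acid ip to induce abdominal constrictions; vehicle-treated mice served as controls. Test agents were given over a dose range. ED50 (mg/kg) was derived from the dose–response curve, and dose dependence was analysed by one-way ANOVA.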

The species named for assay [5] is Mus musculus. Put plainly: Antinociceptive activity in CD-1 mouse assessed as increase in latency in response to heat stimulus measured for 15 mins by hot water tail immersion test. Format: functional. Conditions: CD-1, 0.25 h. An outline of the steps:
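Test agents were given to mice over a dose range before hot water tail immersion. ED50 (mg/kg) was derived from the dose–response curve, and the minimum effective dose was also noted.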

Assay [6] addresses T4, Adenosine receptor A2a (Homo sapiens, UniProt P29274). Conditions: CHO.
For another assay, the target named is T5, Adenosine receptor A1 (Homo sapiens, UniProt P30542).
T5 sequence (P30542 whole entry): T1 sequence (whole entry)
The experiment in a line: Displacement of [3H]DPCPX from human adenosine A1 receptor expressed in CHO cell membranes measured after 90 mins by scintillation counting method. An outline of the steps:
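Membranes came from CHO cells stably transfected with hA1 AR. Cells were scraped into ice-cold hypotonic buffer (5 mM Tris HCl, 1 mM EDTA, pH 7.4), homogenized, and spun at 40000g for 30 min at 4 °C. Membranes (50 μg protein/100 μL) were incubated with 1 nM [3H]-DPCPX and varied test concentrations at 25 °C for 90 min in 50 mM Tris HCl, pH 7.4.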
(Displacement assays read how much labelled ligand stays bound in the presence of the test substance.)

The target of another assay is T6, Adenosine receptor A3 (Homo sapiens, UniProt P0DMS8).
T6 sequence (P0DMS8 whole entry): T2 sequence (whole entry)
The experiment in a line: Displacement of [125I]AB-MECA from human adenosine A3 receptor expressed in CHO cell membranes measured after 120 mins by scintillation counting method.

Another assay addresses T7, Adenosine receptor A2b (Homo sapiens, UniProt P29275).
T7 sequence (P29275 whole entry): T3 sequence (whole entry)
The experiment in a line: Inverse agonist activity at human adenosine A2B receptor expressed in CHO cells assessed as inhibition of cAMP accumulation measured after 150 mins in presence of [3H]cAMP by scintillation counting method. Format: functional, cell-based.

The target of assay [7] is T4, Adenosine receptor A2a. The experiment in a line: Inverse agonist activity at human adenosine A2A receptor expressed in CHO cells assessed as inhibition of cAMP accumulation measured after 150 mins in presence of [3H]cAMP by scintillation counting method. Format: functional, cell-based.
The target in assay [8] is T4, Adenosine receptor A2a. The experiment in a line: Antagonist activity against human adenosine A2A receptor expressed in CHO cells assessed as inhibition of CGS21680-stimulated cAMP accumulation measured after 150 mins in presence of [3H]cAMP by scintillation counting method. It is filed as functional, cell-based.
The target of assay [9] is T4, Adenosine receptor A2a. The experiment in a line: biochemical.

T4 sequence (P29274 whole entry): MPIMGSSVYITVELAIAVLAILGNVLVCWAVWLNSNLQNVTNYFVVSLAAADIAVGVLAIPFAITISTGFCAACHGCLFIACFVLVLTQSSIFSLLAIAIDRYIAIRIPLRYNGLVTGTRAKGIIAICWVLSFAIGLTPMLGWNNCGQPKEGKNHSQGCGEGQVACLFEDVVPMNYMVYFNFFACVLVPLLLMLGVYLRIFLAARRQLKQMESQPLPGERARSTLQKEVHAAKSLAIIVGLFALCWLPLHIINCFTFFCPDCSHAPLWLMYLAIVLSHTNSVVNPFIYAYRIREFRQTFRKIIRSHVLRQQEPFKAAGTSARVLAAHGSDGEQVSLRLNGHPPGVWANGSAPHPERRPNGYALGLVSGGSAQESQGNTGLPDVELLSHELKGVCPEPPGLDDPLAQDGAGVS

`COc1cccc(CNc2nc(N)c3nc(-c4ccco4)sc3n2)c1`: the inhibition (as a rule, the relative decrease from the control value, in per cent) is 104% in assay [1], 106% in [2], 99% in [3] and “Dose-dependent effect” in the assay filed under Mus musculus [4]. Moreover, the ED50 (commonly the midpoint of the dose-response relation) in the assay listed under Mus musculus [4] (CD-1, Abdomen) stood at 0.158 mg/kg; in the assay filed under Mus musculus [5] it was 0.926 mg/kg. Also, the KiH at Adenosine receptor A2a [6] stood at 6.71 nM.

For the compound `Nc1nc(NCc2cccc(O)c2)nc2sc(-c3ccco3)nc12`, the values for the inhibition in assay [1], in [2] and in assay [3] were 96%, 98% and 95%, respectively.

As for `Nc1nc(NCCc2ccccc2)nc2sc(-c3ccco3)nc12`, the pKi (usually the negative decadic logarithm of the Ki, by convention in mol/L) at Adenosine receptor A1 was 7.62; at Adenosine receptor A3 it was 6.66; on Adenosine receptor A2a [9], 7.52. In addition, the pIC50 (in general, the IC50 on a negative log10 scale, so that one unit is a factor of ten) is 6.41 at Adenosine receptor A2b, 7.46 at Adenosine receptor A2a [7] and 7.80 at Adenosine receptor A2a [8]. Moreover, the inhibition in [1] stood at 105%; in [2] it was 94%; in [3], 102%.

Regarding `Nc1nc(NCCc2ccc(O)cc2)nc2sc(-c3ccco3)nc12`, the pKi at Adenosine receptor A1 was 7.43; on Adenosine receptor A3, 5.72; on Adenosine receptor A2a [9], 7.74. Further, the pIC50 at Adenosine receptor A2b was 6.32; at Adenosine receptor A2a [7], 7.60; at Adenosine receptor A2a [8], 7.68. The inhibition in assay [1] worked out at 102%; in assay [2] it was 101%; in assay [3] it was 92%.

Take `Nc1nc(NCc2ccccc2)nc2sc(-c3ccco3)nc12`: the figures for the pKi on Adenosine receptor A1, at Adenosine receptor A3 and at Adenosine receptor A2a [9] were 7.35, 7.43 and 7.66, respectively. For the same compound, the pIC50 at Adenosine receptor A2b was 7.49; at Adenosine receptor A2a [7] it was 7.54; at Adenosine receptor A2a [8], 7.74. The values for the inhibition in [1], in [2] and in assay [3] were 101%, 102% and 95%, respectively.

On to `CN1CC[C@]23c4c5ccc(O)c4O[C@H]2[C@@H](O)C=C[C@H]3[C@H]1C5` [MORPHINE], for which the inhibition result in the assay listed under Mus musculus [4] was “Dose-dependent effect”. In addition, the ED50 in the assay listed under Mus musculus [5] was 1.14 mg/kg.

`Nc1nc(NCCc2ccc(O)c(O)c2)nc2sc(-c3ccco3)nc12`: the pKi on Adenosine receptor A1 was 7.41; at Adenosine receptor A3 it was 6.26; on Adenosine receptor A2a [9], 7.40. Moreover, the pIC50 on Adenosine receptor A2b is 7.74.

As for `COc1cccc(CCNc2nc(N)c3nc(-c4ccco4)sc3n2)c1`, the pKi is 9.04 on Adenosine receptor A1, 6.54 at Adenosine receptor A3 and 7.77 on Adenosine receptor A2a [9]. Further, on Adenosine receptor A2b, the pIC50 is 7.33.

Consider `COc1ccc(CCNc2nc(N)c3nc(-c4ccco4)sc3n2)cc1OC`, for which the figures for the negative logarithm of the Ki (pKi) on Adenosine receptor A1, at Adenosine receptor A3 and on Adenosine receptor A2a [9] were 6.66, 6.08 and 7.04, respectively. Further, the negative-log IC50 (pIC50) on Adenosine receptor A2b is 7.02.

As for `Nc1nc(NCCc2ccc(O)cc2)nc2nc(-c3ccco3)nn12` [ZM-241385], the inhibition is 103% in [1], 101% in assay [2], 109% in [3] and “Dose-dependent effect” in the assay filed under Mus musculus [4]. In addition, the ED50 in the assay filed under Mus musculus [5] was greater than 10 mg/kg.

For the compound `COc1ccc(CNc2nc(N)c3nc(-c4ccco4)sc3n2)cc1`, the figures for the inhibition in assay [1], in assay [2] and in [3] were 100%, 104% and 97%, respectively.

Consider `Nc1nc(NCCCc2ccccc2)nc2sc(-c3ccco3)nc12`, for which the values for the pKi on Adenosine receptor A1, on Adenosine receptor A3 and at Adenosine receptor A2a [9] were 7.31, 5.95 and 7.24, respectively. Also, the pIC50 on Adenosine receptor A2b is 5.75.

`Nc1nc(Nc2ccccc2)nc2sc(-c3ccco3)nc12`: the pKi was 6.19 on Adenosine receptor A1, 6.49 on Adenosine receptor A3 and 6.11 at Adenosine receptor A2a [9]. For the same compound, on Adenosine receptor A2b, the pIC50 is 6.20.

For `Nc1nc(NCCc2cccc(O)c2)nc2sc(-c3ccco3)nc12`, the values for the pKi on Adenosine receptor A1, on Adenosine receptor A3 and on Adenosine receptor A2a [9] were 9.64, 7.12 and 7.80, respectively. Also, the pIC50 at Adenosine receptor A2b was 7.60.

Turning to `COc1ccc(CCNc2nc(N)c3nc(-c4ccco4)sc3n2)cc1`, the pKi on Adenosine receptor A1 is 7.21; at Adenosine receptor A3, 5.58; on Adenosine receptor A2a [9], 7.49. Also, the values for the pIC50 at Adenosine receptor A2b, at Adenosine receptor A2a [7] and on Adenosine receptor A2a [8] were 6.26, 7.38 and 7.51, respectively. The inhibition was 93% in assay [1], 105% in assay [2] and 103% in assay [3].

As to `COc1ccccc1CNc1nc(N)c2nc(-c3ccco3)sc2n1`, the inhibition was 106% in [1], 91% in [2], 94% in assay [3] and “Dose-dependent effect” in the assay listed under Mus musculus [4]. Further, the minimal effective dose in the assay listed under Mus musculus [5] (read-out: MED) is 0.01 mg/kg. Also, the KiH on Adenosine receptor A2a [6] was 5.23 nM.

These data come from ChEMBL document CHEMBL3877301 (J Med Chem, 2016).
